Data taken from ChEMBL document CHEMBL2406922, “Synthesis and Metabolic Studies of Host Directed Inhibitors for Anti Viral Therapy” (ACS Med Chem Lett, 2013).

Assays:
Influenza A virus [1] = test: Antiviral activity against Influenza A virus WSN/1933 (H1N1) infected in human 293T cells after 20 hrs by luciferase reporter gene assay; format: functional, organism-based; conditions: A/WSN/1933(H1N1), HEK-293T
Summary of the method: (§1)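 293T cells were transfected with an IAV firefly-luciferase minigenome reporter plasmid (1 µg/10^5 cells), cryopreserved 28 h post-transfection, thawed, and seeded at 3×10^4 cells/well. After 20 h they were infected with TPCK-trypsin-activated IAV (MOI 0.1 pfu/cell). Luciferase bioluminescence was read 28 h post-infection after adding Bright-Glo or Dual-Glo substrate.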

[2] = Antiviral activity against Measles virus Edmonston infected in african green monkey Vero cells after 20 hrs by luciferase reporter gene assay; format: functional, cell-based, Measles virus strain Edmonston; conditions: Measles morbillivirus
Summary of the method: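 Cells seeded at 3×10^4/well and incubated 20 h, then infected with Renilla luciferase-expressing recombinant MeV-Edmonston (recMeV-ren) at MOI 0.2 TCID50/cell. Luciferase substrate added 28 h post-infection; bioluminescence read to quantify reporter expression.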

[3] = Half life in hamster liver S9 fraction; format: ADME, subcellular; conditions: cricetinae
[4] = Solubility of the compound at pH 7.4; format: physicochemical; conditions: buffer
Liver = test: (§2) Half life in human liver S9 fraction; format: ADME, subcellular; conditions: s9
[5] = as §2; format: ADME, subcellular; conditions: liver S9 fraction
Influenza A virus [6] = test: Antiviral activity against Influenza A virus A/Aichi/1968(H3N2) by firefly luciferase reporter gene assay; format: functional, organism-based; summary of the method: as §1
Influenza A virus [7] = test: Antiviral activity against Influenza A virus A/sw/Texas/2009(H1N1) virus by firefly luciferase reporter gene assay; format: functional, organism-based; summary of the method: as §1
[8] = tested on: Respiratory syncytial virus; test: Antiviral activity against Respiratory syncytial virus by firefly luciferase reporter gene assay; format: functional, organism-based; conditions: human respiratory syncytial virus

CCOC(=O)Cn1c(-c2ncsc2NC(=O)c2c(F)cccc2F)nc2ccccc21
EC50 (Influenza A virus [1]): 10 µM | EC50 [2]: 10 µM

Cn1c(S(=O)(=O)C(F)(F)c2ccccc2)nc(-c2ccccc2)c1-c1ccccc1
EC50 (Influenza A virus [1]): > 10 µM | EC50 [2]: > 10 µM

Cn1c(C(=O)Nc2ccccc2F)nc(-c2ccccc2)c1-c1ccccc1
EC50 (Influenza A virus [1]): 10 µM | EC50 [2]: 9 µM

CN(Cc1nc(-c2ccccc2)c(-c2ccccc2)n1C)c1ccccc1
half-life [3]: < 5 min | solubility [4]: < 15 µg/mL | t1/2 (Liver): 165 min | EC50 (Influenza A virus [1]): 0.88 µM | EC50 [2]: 0.91 µM

Nc1ccc(C(=O)Cn2c(-c3nccnc3NC(=O)c3ccccc3)nc3ccccc32)cc1
EC50 (Influenza A virus [1]): > 10 µM | EC50 [2]: > 10 µM

O=C(O)Cn1c(-c2csc(NC(=O)c3c(F)cccc3F)n2)nc2ccccc21
EC50 (Influenza A virus [1]): > 10 µM | EC50 [2]: > 10 µM

O=C(Nc1nonc1-c1nc2ccccc2[nH]1)c1ccccc1F
EC50 (Influenza A virus [1]): > 10 µM | EC50 [2]: > 10 µM

CN(Cc1nc(-c2ccccc2)c(-c2ccccc2)n1C)c1ccc(O)cc1
EC50 (Influenza A virus [1]): 10 µM | EC50 [2]: 10 µM

Cn1c(SCc2ccccc2)nc(-c2ccccc2)c1-c1ccccc1
half-life [3]: 3 min | t1/2 (Liver): 15 min | EC50 (Influenza A virus [1]): 0.4 µM | EC50 [2]: 6 µM

Cn1c(S(=O)(=O)Cc2cccnc2)nc(-c2ccccc2)c1-c1ccccc1
EC50 (Influenza A virus [1]): > 10 µM | EC50 [2]: 9 µM

Nc1ccc(C(=O)Cn2c(-c3nonc3NC(=O)c3ccccc3F)nc3ccccc32)cc1
EC50 (Influenza A virus [1]): 0.7 µM | EC50 [2]: 0.4 µM

C=CCn1c(S(=O)(=O)Cc2ccc(F)cc2)nc(-c2ccccc2)c1-c1ccccc1
EC50 (Influenza A virus [1]): 4.2 µM | EC50 [2]: 4.6 µM

Cn1c(S(=O)(=O)Cc2ccncc2)nc(-c2ccccc2)c1-c1ccccc1
EC50 (Influenza A virus [1]): > 10 µM | EC50 [2]: > 10 µM

Cn1cc(NC(=O)c2ccccc2F)c(-c2nc3ccccc3[nH]2)n1
EC50 (Influenza A virus [1]): > 10 µM | EC50 [2]: > 10 µM

CCn1c(S(=O)(=O)Cc2ccccc2)nc(-c2ccccc2)c1-c1ccccc1
EC50 (Influenza A virus [1]): 2 µM | EC50 [2]: 1 µM

O=S(=O)(Cc1ccccc1)c1nc(-c2ccccc2)c(-c2ccccc2)n1Cc1ccccc1
EC50 (Influenza A virus [1]): 10 µM | EC50 [2]: > 10 µM

Cn1c(C(O)Cc2ccccc2)nc(-c2ccccc2)c1-c1ccccc1 (stereo unspecified)
EC50 (Influenza A virus [1]): > 10 µM | EC50 [2]: > 10 µM

CN(Cc1nc(-c2ccccc2)c(-c2ccccc2)n1C)c1ccccn1
EC50 (Influenza A virus [1]): 10 µM | EC50 [2]: 10 µM

Cn1c(CCc2ccccc2)nc(-c2ccccc2)c1-c1ccccc1
EC50 (Influenza A virus [1]): 10 µM | EC50 [2]: 6 µM

Cn1c(S(=O)(=O)Cc2ccccc2)nc(-c2ccccc2)c1-c1ccccc1
half-life [3]: < 2.5 min | half-life [5]: 2 min | EC50 (Influenza A virus [1]): 0.3 µM | EC50 [2]: 4 µM

Cn1c(C(=O)Cc2ccccc2)nc(-c2ccccc2)c1-c1ccccc1
half-life [3]: 5 min | t1/2 (Liver): > 90 min | EC50 (Influenza A virus [1]): 10 µM | EC50 [2]: > 10 µM

CC(C)n1c(-c2csc(NC(=O)c3c(F)cccc3F)n2)nc2ccccc21
EC50 (Influenza A virus [1]): 4 µM | EC50 [2]: 10 µM

CCN(Cc1nc(-c2ccccc2)c(-c2ccccc2)n1C)c1ccccc1
EC50 (Influenza A virus [1]): 10 µM | EC50 [2]: 10 µM

Cn1c(S(=O)(=O)Cc2ccc(F)cc2)nc(-c2ccc(F)cc2)c1-c1cccnc1
EC50 (Influenza A virus [1]): > 10 µM | EC50 [2]: > 10 µM

CN(Cc1nc(-c2ccccc2)c(-c2ccccc2)n1C)c1ccccc1C(=O)O
solubility [4]: > 300 µg/mL | EC50 (Influenza A virus [1]): 3 µM | EC50 [2]: 3 µM

Cn1c(S(=O)(=O)C(F)(F)c2ccc(F)cc2)nc(-c2ccc(F)cc2)c1-c1ccc(F)cc1
half-life [3]: 54 min | t1/2 (Liver): > 90 min | EC50 (Influenza A virus [1]): > 10 µM | EC50 [2]: > 10 µM

C#CCn1c([S+](=O)([O-])Cc2ccc(F)cc2)nc(-c2ccccc2)c1-c1ccccc1
half-life [3]: < 2.5 min | EC50 (Influenza A virus [6]): 0.92 µM | t1/2 (Liver): 19 min | EC50 (Influenza A virus [7]): 0.2 µM | EC50 (Influenza A virus [1]): 0.5 µM | EC50 [8]: 0.45 µM | EC50 [2]: 0.74 µM

O=S(=O)(Cc1ccccc1)c1nc(-c2ccccc2)c(-c2ccccc2)[nH]1
half-life [3]: < 2.5 min | t1/2 (Liver): 14 min | EC50 (Influenza A virus [1]): > 10 µM | EC50 [2]: > 10 µM

Cn1c(CN(Cc2ccccc2)c2ccccc2)nc(-c2ccccc2)c1-c1ccccc1
EC50 (Influenza A virus [1]): > 10 µM | EC50 [2]: > 10 µM

Cn1c(C(=O)Nc2ccccc2[N+](=O)[O-])nc(-c2ccccc2)c1-c1ccccc1
EC50 (Influenza A virus [1]): 6 µM | EC50 [2]: 9 µM

Cn1c(S(=O)(=O)Cc2ccc(F)cc2)nc(-c2ccc(F)cc2)c1-c1ccncc1
EC50 (Influenza A virus [1]): > 10 µM | EC50 [2]: > 10 µM

CCOC(=O)Cn1c(-c2nonc2NC(=O)c2ccccc2F)nc2ccccc21
EC50 (Influenza A virus [6]): 0.05 µM | EC50 (Influenza A virus [7]): 0.1 µM | EC50 (Influenza A virus [1]): 0.012 µM | EC50 [8]: 0.14 µM | EC50 [2]: 0.023 µM

COc1ccc(-n2c(SC(C)C(=O)Nc3ccc(C)cc3Cl)nc3ccccc32)cc1 (stereo unspecified)
EC50 (Influenza A virus [7]): 0.04 µM | EC50 [8]: 0.07 µM

Cn1c(S(=O)(=O)Cc2ccc(F)cc2)nc(-c2ccc(F)cc2)c1-c1ccc(F)cc1
half-life [3]: < 2.5 min | t1/2 (Liver): < 2.5 min | EC50 (Influenza A virus [1]): > 10 µM | EC50 [2]: > 10 µM

Cn1c(S(=O)(=O)Nc2ccccc2)nc(-c2ccccc2)c1-c1ccccc1
half-life [3]: < 2.5 min | t1/2 (Liver): 27 min | EC50 (Influenza A virus [1]): > 10 µM | EC50 [2]: > 10 µM
